Screening results: PubChem BioAssay, several laboratories
Bfl-1 A1 inh: caspase 3/7 activation in MEF A1-2A-BIM cells, primary screen, A1 inhibitor project, cell-based, luminescence, HTS. AID 2462, 2010. Caspase-Glo 3/7 luminescence, 3 h; percent of clofoctol response, vehicle zero. 0.066% of 330,000 active. caspase activation, % (test concentration not listed);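 active = over half of replicate activation scores above 10%, or exactly half above 10 with the replicate mean above 10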
procasp7 counter: procaspase-7 activators, primary screen, counter-screen for procaspase-3 activator project, biochemical, absorbance, HTS, human; recombinant procaspase-7, Ac-DEVD-pNA absorbance 405 nm; D23A/D198A/D206A triple mutant, cannot self-cleave; scale: DMSO 0, 5 µM enzyme 100; AID 463210, 2010; 0.093% of 330,000 active; activation, % at 8.5 µM; Caspase-7 (Homo sapiens), P55210;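 active = percent activation above the screen-wide mean plus 3 SD, cut at about 25% in these data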
Target sequence (P55210 whole entry D23A/D198A/D206A): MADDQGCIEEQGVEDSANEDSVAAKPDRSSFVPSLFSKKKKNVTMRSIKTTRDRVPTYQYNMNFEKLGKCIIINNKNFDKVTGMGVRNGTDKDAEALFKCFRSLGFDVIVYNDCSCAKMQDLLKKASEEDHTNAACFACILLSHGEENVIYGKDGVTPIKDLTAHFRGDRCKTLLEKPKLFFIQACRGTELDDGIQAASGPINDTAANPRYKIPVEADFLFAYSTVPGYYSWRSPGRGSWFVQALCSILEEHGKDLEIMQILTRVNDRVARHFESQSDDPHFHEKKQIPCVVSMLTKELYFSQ
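Material: Procaspase-7 triple mutant (PC-7 D3A) | Quantity: 2 µM procaspase-7 mutant as dispensed | Reagent: DEVD-pNA substrate | Times: 1 h preincubation, 2 h reaction | Technique: 405 nm absorbance of p-nitroaniline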
bovine MsrA act: bovine MsrA enzyme activators, primary screen, biochemical, absorbance, HTS | 0.3% of 360,000 active | AID 602163, 2012 | activation, % at 10.6 µM | purified bovine MsrA, absorbance read-out | Methionine sulfoxide reductase A (Bos taurus); in the data active = activation above about 7.5%;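 note: 0% = vehicle and 100% = reference activator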
procasp3 activ: activators of human procaspase-3 D3A mutant, primary screen, biochemical, absorbance, PC-3 D3A mutant, single concentration | AID 463141, 2010 | recombinant procaspase-3 D3A, Ac-DEVD-pNA absorbance 405 nm | activation, % at 8.5 µM | 0.11% of 330,000 active;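 active = activation above the mean of all tested compounds plus 3 SD, cut at about 21% in these data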;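 note: 0% = DMSO alone and 100% = DMSO wells spiked with extra 5 µM PC-3 D3A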
Target sequence (P42574 whole entry D9A/D28A/D175A): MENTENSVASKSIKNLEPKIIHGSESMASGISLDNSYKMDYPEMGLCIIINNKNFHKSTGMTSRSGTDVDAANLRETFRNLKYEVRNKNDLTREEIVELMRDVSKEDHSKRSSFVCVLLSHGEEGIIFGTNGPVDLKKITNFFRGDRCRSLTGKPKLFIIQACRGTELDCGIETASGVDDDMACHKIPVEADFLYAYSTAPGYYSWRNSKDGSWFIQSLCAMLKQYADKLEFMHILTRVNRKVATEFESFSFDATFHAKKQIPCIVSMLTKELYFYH
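Assay system: Procaspase-3 D3A mutant, all three cleavage aspartates alanine. Buffer or medium: Zinc-free HEPES saline buffer with Triton X-100. Times: 1 h compound preincubation, 2 h substrate hydrolysis at 25 °C. Measured by: 405 nm absorbance of p-nitroaniline, reads at 0 and 120 min. Read-out basis: percent activation relative to control range. Replicates: singlicate.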
MsrA inhibitor: bovine MsrA enzyme inhibitors, primary screen, biochemical, absorbance, HTS; inhibition, % at 15.5 µM; 0.75% of 360,000 active; Methionine sulfoxide reductase A (Bos taurus); AID 651718, 2012; purified bovine MsrA, absorbance read-out;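 note: 0% = vehicle wells with enzyme and 100% = reference inhibitor wells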
MsrA conf: bovine MsrA inhibitors, retest, confirmation, biochemical, absorbance, HTS; shares compounds with MsrA inhibitor; purified bovine MsrA, absorbance read-out; inhibition, % at 15.5 µM; 41% of 2,300 active; AID 651822, 2012;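 note: coupled to thioredoxin reductase with NADPH and selenocystamine and DMSO as substrate; 0% = vehicle only and 100% = full effect of reference inhibitor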
Active calls of the source: *. The list is not random: actives were taken first. Their share in the collection is about 1.2%. Cut-off read from the data, not from the text of the source, unless noted: active = inhibition above about 4.5%; inactive = the rest.

How did C/C(=N\NC(=S)Nc1cccc(C)c1)c1cc2ccccc2o1 do in these assays?
Bfl-1 A1 inh: 0; procasp7 counter: -35; bovine MsrA act: 1; procasp3 activ: -30; MsrA inhibitor: 2

How did Cn1ccnc1Sc1cc(NCCCO)c([N+](=O)[O-])c2nonc12 do in these assays?
Bfl-1 A1 inh: 0; procasp7 counter: -11; bovine MsrA act: -10; procasp3 activ: -8; MsrA inhibitor: 5.7*; MsrA conf: 2

What do the screens show for `Nc1ccc2c(c1)C(=O)c1ccccc1-2`?
Bfl-1 A1 inh: 0; procasp7 counter: -2; bovine MsrA act: -3; procasp3 activ: 1; MsrA inhibitor: 0

Results for O=C(NCCc1ccc(F)cc1)c1coc(=O)c(Br)c1 ?
Bfl-1 A1 inh: -1; procasp7 counter: -7; bovine MsrA act: 3; procasp3 activ: 3; MsrA inhibitor: 6.0*; MsrA conf: 4.8*

What do the screens show for `CC(=O)N1CCCN(Cc2cn(-c3cc(C)ccc3C)nc2-c2ccccc2)CC1`?
Bfl-1 A1 inh: 0; procasp7 counter: 2; bovine MsrA act: 3; procasp3 activ: 2; MsrA inhibitor: 5.0*; MsrA conf: 0

What do the screens show for `Fc1cnc(N2CCOCC2)nc1N1CCOCC1`?
Bfl-1 A1 inh: 0; procasp7 counter: 10; bovine MsrA act: -4; procasp3 activ: 5; MsrA inhibitor: -1

How did COC(=O)c1sc(S(=O)(=O)Nc2ccc(C)c(C)c2)c(C(=O)OC)c1C do in these assays?
Bfl-1 A1 inh: 1; procasp7 counter: -13; bovine MsrA act: -11; procasp3 activ: 10; MsrA inhibitor: 6.1*; MsrA conf: 5.7*

How did CCc1cccc(Nc2cc(C)n(-c3cccc(CC)c3)c(=O)c2)c1 do in these assays?
MsrA inhibitor: -1

Results for CCn1c(C)nc2cc(C(=O)N/N=C/c3ccc(OC)c(O)c3)ccc21 ?
Bfl-1 A1 inh: 0; procasp7 counter: -3; bovine MsrA act: -6; procasp3 activ: 8; MsrA inhibitor: 7.5*; MsrA conf: 4.7*

Results for COc1ccccc1-c1cc(C(F)(F)F)nc(N2CCN(c3ccccc3)CC2)n1 ?
Bfl-1 A1 inh: 0; procasp7 counter: 4; bovine MsrA act: -1; procasp3 activ: 10; MsrA inhibitor: 1

How did COc1ccc(/C=N/N=C2\SC(CC(=O)O)C(=O)N2c2ccccc2)cc1 (configuration not stated) do in these assays?
Bfl-1 A1 inh: 0; procasp7 counter: 4; bovine MsrA act: -4; procasp3 activ: 7; MsrA inhibitor: 3

How did CC1CN(C(=O)COC(=O)c2cncc(Br)c2)CC(C)O1 (configuration not stated) do in these assays?
bovine MsrA act: -4; MsrA inhibitor: 0

Results for CCOC(=O)c1sc(N)c(C(N)=O)c1C ?
Bfl-1 A1 inh: 1; procasp7 counter: -18; bovine MsrA act: -4; procasp3 activ: -4; MsrA inhibitor: 4.9*; MsrA conf: 0

Results for COCCCNC(=O)c1nnn2c1nc(N)c1cc(Cl)ccc12 ?
MsrA inhibitor: 1

Results for CC(=O)Oc1ccc(C(=O)O)cc1OC(C)=O ?
Bfl-1 A1 inh: 0; procasp7 counter: -3; bovine MsrA act: 0; procasp3 activ: 4; MsrA inhibitor: 0

What do the screens show for `CN(Cc1ccccc1)C1=CC(=[N+]2CCCC2)CC(C)(C)C1`?
Bfl-1 A1 inh: 2; procasp7 counter: 0; bovine MsrA act: -5; procasp3 activ: -4; MsrA inhibitor: 5.5*; MsrA conf: 3

Results for COc1ccc(C(=O)N/C(=C\c2cn(C)c3ccccc23)C(=O)NCCCN2CCOCC2)cc1OC ?
Bfl-1 A1 inh: 0; procasp7 counter: -4; bovine MsrA act: -5; procasp3 activ: 2; MsrA inhibitor: 5.7*; MsrA conf: 4

Results for O=C(COc1ccccc1[N+](=O)[O-])Nc1cccc(Cl)c1N1CCOCC1 ?
Bfl-1 A1 inh: -1; procasp7 counter: 6; bovine MsrA act: -3; procasp3 activ: -9; MsrA inhibitor: 5.9*; MsrA conf: 2

Results for CN(C)c1ccc(C=Nc2ccc(N(C)C)cc2)cc1 ?
Bfl-1 A1 inh: 1; procasp7 counter: -16; bovine MsrA act: 1; procasp3 activ: -7; MsrA inhibitor: 7.2*; MsrA conf: 4.8*

How did O=C(CN1C(=O)S/C(=C\C=C\c2ccccc2)C1=O)Nc1ccc(C(=O)O)cc1 do in these assays?
Bfl-1 A1 inh: 0; procasp7 counter: -11; bovine MsrA act: -11; procasp3 activ: 2; MsrA inhibitor: 6.6*; MsrA conf: 4

How did CC(=O)N1c2ccccc2NC2=C(C(=O)CCC2)C1c1ccco1 (configuration not stated) do in these assays?
Bfl-1 A1 inh: 0; procasp7 counter: 0; bovine MsrA act: -17; procasp3 activ: 0; MsrA inhibitor: 4.9*; MsrA conf: 3

What do the screens show for `CN1CCN(C(=O)/C(=C/c2ccc(F)cc2)NC(=O)c2ccccc2)CC1`?
Bfl-1 A1 inh: 1; procasp7 counter: 1; bovine MsrA act: -2; procasp3 activ: -3; MsrA inhibitor: 0

How did COC(=O)C1=C(C)N(Cc2ccccc2C(F)(F)F)C(=NCc2cc(OC)c(OC)c(OC)c2)NC1c1cccc(F)c1 (configuration not stated) do in these assays?
MsrA inhibitor: -3

What do the screens show for `C=CCN1C(=O)c2n[nH]c(C(C)C)c2C1c1ccc(C)cc1` (configuration not stated)?
MsrA inhibitor: 2

How did O=C(Nc1ccc(Br)cc1)NC1CCCCCCC1 do in these assays?
Bfl-1 A1 inh: 0; procasp7 counter: 4; bovine MsrA act: -3; procasp3 activ: 0; MsrA inhibitor: -1

What do the screens show for `CCc1cc2c(=O)c(-c3nc4ccccc4n3C)c(C)oc2c(CN(CC)CC)c1O`?
Bfl-1 A1 inh: -1; procasp7 counter: 13; bovine MsrA act: -2; procasp3 activ: 0; MsrA inhibitor: 5.3*; MsrA conf: 4

What do the screens show for `C#CCN(Cc1ccco1)C(=O)c1nnc2c3ccccc3n(S(=O)(=O)c3ccccc3)c2n1`?
MsrA inhibitor: 0

How did CNc1ncnc2sc(-c3ccccc3)cc12 do in these assays?
Bfl-1 A1 inh: -2; procasp7 counter: 7; bovine MsrA act: -5; procasp3 activ: 1; MsrA inhibitor: 4

What do the screens show for `COc1ccc(/C=C2\SC(=O)N(CC(=O)NN3CCN(C)CC3)C2=O)cc1OC`?
Bfl-1 A1 inh: 1; procasp7 counter: -6; bovine MsrA act: -4; procasp3 activ: -6; MsrA inhibitor: 4.9*; MsrA conf: 3
